Data reported in ChEMBL document CHEMBL3046935, “Bioassay-directed isolation and identification of phytotoxic and fungitoxic acetylenes from Conyza canadensis” (J Agric Food Chem, 2012).
Active and inactive are the calls of the source. No cut-off for these calls is given here.

Key:
Lactuca sativa = assay: Phytotoxicity against […] dicot Lactuca sativa (lettuce) seeds assessed as inhibition of germination of seeds at 1 mg/mL after 7 days; assay type: organism-based; details: in vivo, 168 h
How it was run: (§1)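 Seeds (5 mg lettuce or 10 mg bentgrass) were placed on filter paper in 24-well plates with 250 μL of test solution per well (acetone 3% final). Solvent-only wells served as controls. Plates were sealed and kept at 26 °C under continuous light for 7 days. Germination was rated visually on a 0−5 scale against untreated controls (0 = no effect, 5 = no growth/germination), with experiments in duplicate.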

Agrostis stolonifera = assay: Phytotoxicity against Agrostis stolonifera seeds assessed as inhibition of germination of seeds at 1 mg/mL after 7 days; assay type: organism-based; details: in vivo, 168 h; how it was run: as §1
Colletotrichum acutatum [1] = assay: Antifungal activity against Colletotrichum acutatum assessed as growth inhibition at 0.3 to 30 uM by Ninety-Six Well microbioassay; assay type: functional, organism-based
How it was run: (§2)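 Fungi (the Colletotrichum isolates came from strawberry anthracnose lesions) were grown on PDA at 24 ± 2 °C under a 12 h photoperiod. They were tested in 96-well microtiter dose-response format at final concentrations of 0.3, 3.0 and 30.0 μM, in duplicate. Growth was read as absorbance at 620 nm at 0, 24, 48 and 72 h, with solvent controls.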

Colletotrichum fragariae [2] = assay: Antifungal activity against Colletotrichum fragariae assessed as growth inhibition at 10 ug/spot by […]; assay type: functional
Colletotrichum acutatum [3] = assay: Antifungal activity against Colletotrichum acutatum assessed as growth inhibition at 10 ug/spot by […]; assay type: functional
[4] = system: Colletotrichum gloeosporioides; assay: Antifungal activity against Colletotrichum gloeosporioides assessed as growth inhibition at 0.3 to 30 uM by Ninety-Six Well microbioassay; assay type: functional, organism-based; how it was run: as §2
[5] = system: Colletotrichum gloeosporioides; assay: Antifungal activity against Colletotrichum gloeosporioides assessed as growth inhibition at 10 ug/spot by […]; assay type: functional
Colletotrichum fragariae [6] = assay: Antifungal activity against Colletotrichum fragariae assessed as growth inhibition at 0.3 to 30 uM by Ninety-Six Well microbioassay; assay type: functional, organism-based; how it was run: as §2
Lemna aequinoctialis = assay: Inhibition of growth of Lemna paucicostata

C/C=C\C#CC#C/C=C\C(=O)OC [(2Z,8Z)-MATRICARIA ACID METHYL ESTER]
Activity (Lactuca sativa): Toxic
Activity (Agrostis stolonifera): Toxic

CCCC#C/C=C1/C=CC(=O)O1 [(4Z)-LACHNOPHYLLUM LACTONE]
Activity (Colletotrichum acutatum [1]): Active
diameter of the inhibition zone (DIZ) (Colletotrichum fragariae [2]): 0.3 mm
diameter of the inhibition zone (DIZ) (Colletotrichum acutatum [3]): 0.75 mm
Activity [4]: Active
Activity (Lactuca sativa): Toxic
diameter of the inhibition zone (DIZ) [5]: 0.58 mm
Activity (Colletotrichum fragariae [6]): Active
IC50 (Lemna aequinoctialis): 104 µM
Activity (Agrostis stolonifera): Toxic

C/C=C\C#C/C=C1/C=CC(=O)O1 [(4Z,8Z)-MATRICARIA LACTONE]
Activity (Colletotrichum acutatum [1]): Active
diameter of the inhibition zone (DIZ) (Colletotrichum fragariae [2]): 2.65 mm
diameter of the inhibition zone (DIZ) (Colletotrichum acutatum [3]): 0.7 mm
Activity [4]: Active
Activity (Lactuca sativa): Toxic
diameter of the inhibition zone (DIZ) [5]: 0.98 mm
Activity (Colletotrichum fragariae [6]): Active
IC50 (Lemna aequinoctialis): 220 µM
Activity (Agrostis stolonifera): Toxic
